A short description of series [1]: Half life in Swiss mouse at 50 mg/kg, po by LC-MS/MS analysis. The note with it: in vivo. The class given is ADME, organism-based.
Series [2] in a line: Half life in mouse liver S9 fractions at 1 mM in presence of NADPH by HPLC method. Format: ADME, tissue-based.
In series [3] the test system is Mus musculus. Description: Increase in iNOS mRNA expression level in Balb/c mouse splenocytes infected with Leishmania donovani amastigote forms at 25 mg/kg, ip for 5 consecutive days measured on day 7 post last treatment by RT-PCR assay relative to control. The class given is functional. The method in brief: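 Infected BALB/c mice dosed for 5 consecutive days (test compound i.p. in 8% DMSO, miltefosine oral), n = 5 per group; splenocytes taken day 4 and day 7 post-treatment. Total RNA extracted and iNOS mRNA quantified by real-time PCR, normalized to mouse β-actin, expressed as fold change over uninfected controls.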

Series [4] deals with Mus musculus. Description: Decrease in TGFbeta level in Balb/c mouse splenocytes infected with Leishmania donovani amastigote forms at 25 mg/kg, ip co-treated with 5 mg/kg, po miltefosine administered for 5 consecutive days measured on day 7 post last treatment by sandwich ELISA relative to control. The class given is functional. In outline:
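Splenocytes (2×10^6) from treated infected BALB/c mice taken on day 4 or 7 post-treatment. Cultured in phenol-red-free RPMI 1640 with 5 μg/mL soluble L. donovani antigen for 72 h at 37 °C, 5% CO2. Supernatant cytokines measured by sandwich ELISA against a standard curve. Mean ± SD, n = 5 mice per group, three independent experiments.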
In general terms: ELISA stands for enzyme-linked immunosorbent assay.

In series [5] the test system is Leishmania donovani. Description: Induction of mitochondrial membrane potential loss in Leishmania donovani MHOM/IN/80/DD8 promastigote forms at 50 uM after 48 hrs by JC-1 staining based flow cytometry (reference value: 5.02%). Format: functional. For orientation: A flow cytometer gives signals particle by particle.
Series [6] relates to Leishmania donovani. Nature of the series: Antileishmanial activity against Leishmania donovani amastigote forms infected in Balb/c mouse assessed as reduction in liver weight at 12.5 to 200 mg/kg, ip administered for 5 consecutive days. Format: functional, organism-based.
Series [7] deals with Leishmania donovani. Nature of the series: Induction of mitochondrial membrane potential loss in Leishmania donovani MHOM/IN/80/DD8 promastigote forms at 50 uM after 24 hrs by JC-1 staining based flow cytometry (reference value: 5.02%). Format: functional.

The source made the active and inactive calls. The rule behind the calls is not given here.

The half-life is how long it takes for the measured level to halve.

Take `COc1ccc(C2C3=C(CCC3=O)Nc3c2c(-c2c[nH]c4ccccc24)nn3-c2ccc(Cl)c(Cl)c2)cc1OC` (configuration not stated): the half-life in series [1] is 289 min. The half-life at 1000 µM in series [2] worked out at 50.5 min. In addition, the “fold change (FC)” value in the series on Mus musculus [3] was found to be 3.3. In the series with Mus musculus [4], the “inhibition (INH)” value worked out at 93%. Moreover, the results for the Activity with Leishmania donovani [5] and in the series on Leishmania donovani [7] were 44.9% and 52.6%, respectively. Further, the result in the series on Leishmania donovani [6] was Active.
